# Measurements reported in ChEMBL document CHEMBL3860085, “Synthesis and evaluation of dihydropyrimidinone-derived selenoesters as multi-targeted directed compounds against Alzheimer's disease” (Bioorg Med Chem, 2016).
# Assays:
# [1] = Metal chelating activity assessed as compound-Fe2+ complex formation after 10 mins by UV-Vis spectrophotometer; type: physicochemical
# How it was run: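 Fe2+ chelation by modified Minotti–Aust method. Compounds 5–100 μM with Fe2+ 120 μM (final), 37°C 10 min, then 1,10-phenanthroline (0.25% w/v) added and A510 read. Methanol serves as control, BHT as reference chelator. % chelation = (A control − A sample)/A control × 100; EC50 derived. Mean ± SEM, n=3 in duplicate.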
# [2] = Antioxidant activity assessed as inhibition of Fe2+-induced thiobarbituric acid reactive substance formation in phospholipids extracted from egg yolk by measuring malondialdehyde levels per mg of triglycerides at 100 uM after 1 hr by UV-Vis spectrophotometric method (reference value: 8.17 +/- 0.32 nmol); type: functional
# How it was run: (§1)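 Egg-yolk phospholipids (isopropanol/water extract, pellet resuspended; 1 mg/mL triglycerides) incubated with or without fresh FeSO4 100 μM plus compound in 0.05 M potassium phosphate pH 7.5, 37°C 1 h. Acetic acid (pH 3.4) and 0.6% TBA added, 97°C 1 h, n-butanol extraction, A532 against MDA standard. Reported as nmol MDA/mg triglycerides. Mean ± SEM, n=3 in duplicate.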
# Acetylcholinesterase = Acetylcholinesterase (Electrophorus electricus, UniProt O42275); test: Inhibition of electric eel AChE using acetylthiocholine iodide as substrate preincubated for 15 mins followed by substrate addition measured every 15 secs for 5 to 10 mins by Ellman's method
# [3] = Antioxidant activity assessed as inhibition of Fe2+-induced thiobarbituric acid reactive substance formation in phospholipids extracted from egg yolk after 1 hr by UV-Vis spectrophotometric method; type: functional; how it was run: as §1
# Acetylcholinesterase, sequence (O42275 whole entry): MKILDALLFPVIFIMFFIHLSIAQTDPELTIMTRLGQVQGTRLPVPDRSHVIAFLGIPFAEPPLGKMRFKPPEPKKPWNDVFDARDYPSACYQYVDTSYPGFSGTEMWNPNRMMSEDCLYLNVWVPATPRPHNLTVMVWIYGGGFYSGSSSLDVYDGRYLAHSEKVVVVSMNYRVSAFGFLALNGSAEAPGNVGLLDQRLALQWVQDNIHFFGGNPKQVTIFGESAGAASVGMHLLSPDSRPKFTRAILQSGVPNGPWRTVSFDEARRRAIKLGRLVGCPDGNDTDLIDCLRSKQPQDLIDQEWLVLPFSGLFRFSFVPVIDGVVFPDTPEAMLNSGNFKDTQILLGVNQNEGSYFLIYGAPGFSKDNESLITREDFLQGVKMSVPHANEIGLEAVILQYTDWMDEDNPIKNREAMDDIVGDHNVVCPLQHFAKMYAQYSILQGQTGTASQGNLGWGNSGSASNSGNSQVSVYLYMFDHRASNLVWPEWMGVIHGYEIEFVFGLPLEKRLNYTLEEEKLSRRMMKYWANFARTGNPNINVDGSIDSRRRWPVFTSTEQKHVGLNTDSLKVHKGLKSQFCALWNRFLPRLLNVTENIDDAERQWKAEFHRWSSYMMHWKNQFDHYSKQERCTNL
SMILES,EC50 [1],MDA level [2],IC50 (Acetylcholinesterase),Activity [3]
CCOC(=O)C1=C(C[Se]C(C)=O)NC(=O)NC1c1ccccc1 (stereo not given),41.2 µM,5.1 nmol,14.2 µM,
CCOC(=O)C1=C(C[Se]C(=O)c2ccc(C)cc2)NC(=O)NC1c1cccc2ccccc12 (stereo not given),35.5 µM,1.96 nmol,,
Cc1cc(C(C)(C)C)c(O)c(C(C)(C)C)c1 [BUTYLATED HYDROXYTOLUENE],23.3 µM,,,
CCOC(=O)C1=C(C[Se]C(=O)c2ccc(C)cc2)NC(=O)NC1c1ccc(N(C)C)cc1 (stereo not given),29.6 µM,3.96 nmol,,
CCOC(=O)C1=C(C[Se]C(=O)c2cccc(C(=O)[Se]CC3=C(C(=O)OCC)C(c4ccccc4)NC(=O)N3)c2)NC(=O)NC1c1ccccc1 (stereo not given),29.9 µM,3.99 nmol,10.6 µM,
CCOC(=O)C1=C(C[Se]C(=O)c2ccc(C)cc2)N(C)C(=O)NC1c1cccc([N+](=O)[O-])c1 (stereo not given),32.8 µM,2.29 nmol,,
CCOC(=O)C1=C(C[Se]C(=O)c2ccc(C)cc2)NC(=O)NC1c1ccccc1 (stereo not given),10.5 µM,0.46 nmol,7.21 µM,Dose-dependent effect
O=c1c2ccccc2[se]n1-c1ccccc1,,3.22 nmol,,
CCOC(=O)C1=C(C[Se]C(=O)c2ccc(C)cc2)NC(=O)NC1c1ccc(C)cc1 (stereo not given),21.2 µM,0.87 nmol,,Dose-dependent effect
Cc1ccc(C(=O)[Se]Cc2ccccc2)cc1,22.4 µM,1.23 nmol,12.9 µM,
CCOC(=O)C1=C(C)NC(=O)NC1c1ccccc1 (stereo not given),15.8 µM,3.03 nmol,9.23 µM,
c1ccc([Se][Se]c2ccccc2)cc1,,2.41 nmol,,
CCOC(=O)C1=C(CSC(=O)c2ccc(C)cc2)NC(=O)NC1c1ccccc1 (stereo not given),20.2 µM,3.14 nmol,11.7 µM,
CCOC(=O)C1=C(C[Se]C(=O)c2ccc(C)cc2)NC(=O)NC1c1cccc([N+](=O)[O-])c1 (stereo not given),24.5 µM,1.51 nmol,,
CCOC(=O)C1=C(C[Se]C(=O)c2ccc(C)cc2)NC(=O)NC1c1ccc(O)c(OC)c1 (stereo not given),8.1 µM,0.68 nmol,13.6 µM,Dose-dependent effect
CCOC(=O)C1=C(C[Se]C(=O)c2ccc(C)cc2)NC(=O)NC1c1ccc(OC)cc1 (stereo not given),22.4 µM,0.77 nmol,,Dose-dependent effect
